For series [1], the system named is Canis familiaris. Nature of the series: Diuretic activity was evaluated by measuring amount of Na+ during 0-6 h in urine of normotensive saline loaded dogs at 0.3 mg/kg, po. The note with it: dog, in vivo. The series is classed as ADME, organism-based, Canis lupus familiaris. Also on record: dose 0.3 mg/kg, route oral. The method in brief:
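Conscious dogs, each given a single oral dose per experiment, with at least two dogs per dose. Urine volume is measured; aliquots are centrifuged and chilled. Heparinized venous blood (4 mL) is drawn at each urine collection. Urine and plasma are analyzed for Na+, K+, Cl−, urate and glucose. Result is mean Na+ excretion in mequiv kg−1 (6 h)−1.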

Series [2] deals with Canis familiaris. Description: Diuretic activity was evaluated by measuring amount of Cl- during 0-6 hr in urine of normotensive saline loaded dogs at 0.1 mg/kg, po. Also on record: dose 0.1 mg/kg, route oral. The note with it: dog, in vivo. The series is classed as ADME, organism-based, Canis lupus familiaris. The method in brief: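 Conscious female dogs, each given one oral dose per experiment. Urine and heparinized venous plasma were taken at each collection time. Urine was centrifuged and chilled, and plasma was separated within 30 min. Both were assayed for Na+, K+, Cl−, urate and glucose. Results are mean excretion in mequiv kg−1 (6 h)−1, with at least two dogs per dose.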

For `CCOC(=O)COc1ccc(C(=O)c2ccc(O)c(CN)c2)c(Cl)c1Cl.Cl`, the values for the Diuretic activity in series [1] and in series [2] were 2.7 m equiv kg-1 and 1 m equiv kg-1, respectively.

The values are drawn from ChEMBL document CHEMBL1122781, “[(Aminomethyl)aryloxy]acetic acid esters. A new class of high-ceiling diuretics. 1. Effects of nitrogen and aromatic nuclear substitution” (J Med Chem, 1984).
